# “Also recorded” adds a separate entry of the source.
# Tests used:
# [1] = target: CDK1/cyclin B1 (Homo sapiens, UniProt P06493); test: In vitro CDK1 kinase assay; assay type: biochemical; conditions: for effect on CDK1 enzyme activity (in words): in vitro kinase assay, H1 histone phosphorylation; for inhibition of CDK1 enzyme activity: quantification of band intensities, Fig. 1C/D, H1 histones
# How it was run: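 Purified CDK1/cyclin B1 complex in kit reaction buffer, pre-incubated with test compound at various concentrations for 10 min at room temperature. Phosphorylation run with 15 µM ATP, 2 µCi [γ-32P]ATP and 5 µg H1 histone at 30°C for 20 min, then stopped with 20 mM EDTA (final). Products resolved by 10% SDS-PAGE and autoradiographed; bands quantified as percent of control. Done 3–6 independent times.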
# [2] = cited from earlier work
# [3] = target: T1, CDK2/cyclin A2 (Homo sapiens, UniProt P24941); conditions: in vitro kinase assays; cited from earlier work
# [4] = target: CDK6/cyclin D1 (Homo sapiens, UniProt Q00534); test: In vitro CDK6 kinase assay; assay type: biochemical; conditions: for effect on CDK6 enzyme activity (in words): 0.5 mM (Fig. 7G, H), Rb substrate; for inhibition at 500 µM: read-out: inhibition of CDK6 activity
# How it was run: (§1)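 Kinases were purified CDK2/cyclin A2, CDK4/cyclin D1 and CDK6/cyclin D1, each pre-incubated with test compound for 10 min at room temperature, mostly at 0.5 mM, with some dose series. Reaction used 15 µM ATP, 2 µCi [γ-32P]ATP and 5 µg protein substrate (H1 histone for CDK2) at 30°C for 20 min, stopped with 20 mM EDTA. Read by SDS-PAGE autoradiography, bands expressed as percent of control.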
# [5] = target: CDK4/cyclin D1 (Homo sapiens, UniProt P11802); test: In vitro CDK4 kinase assay; assay type: biochemical; conditions: for effect on CDK4 enzyme activity (in words): 0.5 mM (Fig. 7E, F), Rb substrate
# How it was run: as §1
# [6] = target: T1, CDK2/cyclin A2; test: In vitro CDK2 kinase assay; assay type: biochemical; conditions: for effect on CDK2 enzyme activity (in words): 0.5 mM (Fig. 7), pre-incubated 10 min, H1 histones
# How it was run: as §1
# [7] = MTT cytotoxicity assay; assay type: cell-based, human; conditions: human, HCT-116 colorectal carcinoma cells
# How it was run: (§2)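 HCT-116 cells kept in McCoy's 5A with 10% FBS, seeded overnight at 20,000 cells/well, then exposed to test compounds at various concentrations for 72 h. Viability read by MTT. IC50 taken from the concentration series. Experiments repeated 3–6 times independently.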
# [8] = test system: HCT-116 cells; test: MTT cytotoxicity assay; assay type: cell-based, human; conditions: Homo sapiens, HCT-116, 72 h, read-out: MTT assay HCT-116 72 h (IC50)
# How it was run: as §2
# [9] = target: cellular CDK1 in HCT-116 cells (Homo sapiens, UniProt P06493); test: Acetylation of cellular CDK1 in HCT-116 cells; assay type: cell-based; conditions: 0.25–2.5 mM, 12 h
# [10] = CDK1 IC50, Table III, purified CDK1 enzyme
# [11] = CDK1 IC50, text, dose-dependent inhibition, Fig. 1E-H
# Chain of CDK6/cyclin D1 (Q00534 whole entry): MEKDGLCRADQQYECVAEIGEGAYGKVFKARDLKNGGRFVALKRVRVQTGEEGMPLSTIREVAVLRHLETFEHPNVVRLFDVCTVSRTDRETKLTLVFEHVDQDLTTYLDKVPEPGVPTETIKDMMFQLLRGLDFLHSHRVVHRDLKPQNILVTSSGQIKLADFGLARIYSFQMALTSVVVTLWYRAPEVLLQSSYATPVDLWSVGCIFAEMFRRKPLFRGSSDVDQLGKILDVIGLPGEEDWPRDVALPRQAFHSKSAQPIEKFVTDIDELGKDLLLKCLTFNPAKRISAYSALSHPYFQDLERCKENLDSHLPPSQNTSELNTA
# Chain of CDK6/cyclin D1 (P24385 whole entry partner): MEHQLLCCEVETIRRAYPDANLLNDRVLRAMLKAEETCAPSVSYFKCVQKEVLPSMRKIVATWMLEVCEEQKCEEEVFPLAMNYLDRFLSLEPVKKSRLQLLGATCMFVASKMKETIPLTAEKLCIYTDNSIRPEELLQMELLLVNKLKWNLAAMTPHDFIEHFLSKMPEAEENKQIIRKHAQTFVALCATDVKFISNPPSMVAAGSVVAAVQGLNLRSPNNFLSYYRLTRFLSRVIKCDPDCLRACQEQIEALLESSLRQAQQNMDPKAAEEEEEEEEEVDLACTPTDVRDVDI
# Chain of CDK4/cyclin D1 (P11802 whole entry): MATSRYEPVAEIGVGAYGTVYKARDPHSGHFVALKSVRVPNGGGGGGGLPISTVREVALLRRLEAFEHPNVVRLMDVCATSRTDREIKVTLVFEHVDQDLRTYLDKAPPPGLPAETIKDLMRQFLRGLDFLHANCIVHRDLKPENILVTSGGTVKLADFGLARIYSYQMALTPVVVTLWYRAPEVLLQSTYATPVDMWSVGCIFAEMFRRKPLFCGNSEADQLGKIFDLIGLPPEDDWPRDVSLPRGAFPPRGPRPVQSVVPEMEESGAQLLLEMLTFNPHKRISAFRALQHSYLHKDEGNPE
# Chain of CDK4/cyclin D1 (P24385 whole entry partner): as the sequence (P24385 whole entry partner) above
# Chain of CDK1/cyclin B1 (P14635 whole entry): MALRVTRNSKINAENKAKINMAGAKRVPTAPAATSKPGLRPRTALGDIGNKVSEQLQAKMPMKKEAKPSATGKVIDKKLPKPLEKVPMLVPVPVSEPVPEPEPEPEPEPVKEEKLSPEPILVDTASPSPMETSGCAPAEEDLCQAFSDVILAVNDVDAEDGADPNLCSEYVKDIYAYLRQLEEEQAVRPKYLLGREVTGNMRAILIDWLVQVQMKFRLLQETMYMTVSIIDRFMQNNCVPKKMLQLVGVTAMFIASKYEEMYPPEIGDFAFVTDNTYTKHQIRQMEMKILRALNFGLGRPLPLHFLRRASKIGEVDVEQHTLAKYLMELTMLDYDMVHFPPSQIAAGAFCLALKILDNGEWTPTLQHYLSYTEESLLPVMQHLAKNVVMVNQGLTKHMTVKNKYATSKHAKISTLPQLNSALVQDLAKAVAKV
# Chain of CDK1/cyclin B1 (P06493 whole entry): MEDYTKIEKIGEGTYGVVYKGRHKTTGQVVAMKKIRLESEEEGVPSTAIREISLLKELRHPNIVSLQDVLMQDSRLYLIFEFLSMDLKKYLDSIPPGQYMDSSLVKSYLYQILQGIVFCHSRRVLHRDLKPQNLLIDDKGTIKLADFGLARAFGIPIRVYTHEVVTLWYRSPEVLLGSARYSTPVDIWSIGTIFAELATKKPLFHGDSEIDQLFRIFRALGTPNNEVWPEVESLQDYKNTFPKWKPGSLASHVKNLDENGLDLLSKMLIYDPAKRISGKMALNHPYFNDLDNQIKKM
# Chain of cellular CDK1 in HCT-116 cells (P06493 whole entry): as above
inhibition of CDK1 enzyme activity [1],effect on CDK6 enzyme activity (in words) [4],effect on CDK4 enzyme activity (in words) [5],Compound,effect on CDK1 enzyme activity (in words) [1],effect on CDK2 enzyme activity (in words) [6],other results
,,,"CN1CC[C@H](c2c(O)cc(O)c3c(=O)cc(-c4ccccc4Cl)oc23)[C@H](O)C1 [flavopiridol, reference compound]",dose-dependently inhibited,,
25%,,,"O=C(O)c1ccc(O)cc1O [2,4-DHBA, 2,4-dihydroxybenzoic acid]",,,
,,,"O=C(O)c1ccccc1 [benzoic acid, reference compound]",did not show any inhibition; also recorded: failed to inhibit,,
,,,"Nc1ccc(O)c(C(=O)O)c1 [5-aminosalicylic acid, reference compound]",did not show any inhibition,,effect on CDK1 enzyme activity (in words) ([1]; listed as 5-amino-salicylic acid): failed to inhibit
,did not affect,failed to inhibit,"O=C(O)c1ccccc1O [Salicylic acid, reference compound]",do not inhibit; also recorded: failed to inhibit,did not inhibit,"half-life ([2]; depending upon the dose): 4 to 6 h; conjugation with glycine to salicyluric acid ([2]; liver): 20–65%; effect on CDK2 enzyme activity (in words), previous study [3]: failed to inhibit"
,,,"O=C(O)c1cc(O)cc(O)c1 [3,5-DHBA]",failed to inhibit,,
,,,"O=C(O)c1cc(O)c(O)c(O)c1 [3,4,5-THBA, gallic acid]",did not show any inhibitory effect; also recorded: failed to inhibit,,
,did not affect,failed to inhibit,CC(=O)Oc1ccccc1C(=O)O [Aspirin],do not inhibit; also recorded: failed to inhibit,did not inhibit,"oral bioavailability [2]: 40–50%; effect on CDK2 enzyme activity (in words), previous study [3]: failed to inhibit; acetylation of cellular CDK1 (in words) [9]: acetylated in aspirin treated samples in a dose-dependent fashion"
,,,"O=C(O)c1ccc(O)c(O)c1 [3,4-DHBA]",did not show any inhibition; also recorded: failed to inhibit,,
,inhibited,inhibited,"O=C(O)c1c(O)cc(O)cc1O [2,4,6-THBA, 2,4,6-trihydroxybenzoic acid]",inhibited,dose-dependent inhibition; also recorded: inhibited,"IC50 [1, 10]: 226 µM; inhibition at 500 µM [4]: 40%; inhibition at 500 µM ([5]; read-out: inhibition of CDK4 activity): 45%; IC50 [6]: ~300 µM; IC50 at 72 h [7]: 800 µM; IC50 [8]: 785 µM"
22%,,,"O=C(O)c1cc(O)ccc1O [2,5-DHBA, 2,5-dihydroxybenzoic acid]",,,

Compound,inhibition of CDK1 enzyme activity [1],effect on CDK6 enzyme activity (in words) [4],effect on CDK4 enzyme activity (in words) [5],effect on CDK1 enzyme activity (in words) [1],effect on CDK2 enzyme activity (in words) [6],other results
"O=C(O)c1c(O)cccc1O [2,6-DHBA, 2,6-dihydroxybenzoic acid]",65%,inhibited,failed to inhibit; also recorded: either no or marginal effect,,did not inhibit; also recorded: either no or marginal effect,"IC50 [1, 10]: 365 µM; IC50 [1, 11]: 365 µM; inhibition at 500 µM [4]: 37%; IC50 at 72 h [7]: 1900 µM; IC50 [8]: 1950 µM"
"O=C(O)c1cccc(O)c1O [2,3-DHBA, 2,3-dihydroxy-benzoic acid]",55%,inhibited,failed to inhibit; also recorded: either no or marginal effect,,did not inhibit; also recorded: either no or marginal effect,"IC50 [1, 10]: 386 µM; IC50 [1, 11]: 386 µM; inhibition at 500 µM [4]: 28%; IC50 at 72 h [7]: ~1800 µM; IC50 [8]: 1780 µM"

# Source: publication PMC5673027 (International Journal of Oncology, 2017)
